From ChEMBL document CHEMBL4715838, “Novel diosgenin derivatives containing 1,3,4-oxadiazole/thiadiazole moieties as potential antitumor agents: Design, synthesis and cytotoxic evaluation” (Eur J Med Chem, 2020)
Calls of active or inactive are those of the source. The calls are words filed in the database; no cut-off is given here.

Tests used:
A549 [1] = test: Cytotoxicity against human A549 cells assessed as reduction in cell viability measured after 48 hrs by MTT assay; format: functional, cell-based; details: A549, 48 h
Procedure, shortened: (§1)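 Cells in DMEM with 10% FBS, penicillin/streptomycin, 37 °C, 5% CO2. Seeded at 5×10^3 per well directly into medium holding graded concentrations of sample and incubated 48 h. MTT (5 mg/mL in PBS) added for 4 h, medium replaced with DMSO, absorbance read at 492 nm. IC50 taken as the concentration giving 50% inhibition of proliferation; three replicates, means ± SD.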

GES1 = test: Cytotoxicity against human GES1 cells assessed as reduction in cell viability measured after 48 hrs by MTT assay; format: cell-based; details: GES1, 48 h; procedure, shortened: as §1
HCT-116 = test: Cytotoxicity against human HCT-116 cells assessed as reduction in cell viability measured after 48 hrs by MTT assay; format: functional, cell-based; details: HCT-116, 48 h; procedure, shortened: as §1
MCF7 = test: Cytotoxicity against human MCF7 cells assessed as reduction in cell viability measured after 48 hrs by MTT assay; format: functional, cell-based; details: MCF7, 48 h; procedure, shortened: as §1
HepG2 [2] = test: Cytotoxicity against human HepG2 cells assessed as reduction in cell viability measured after 48 hrs by MTT assay; format: functional, cell-based; details: HepG2, 48 h; procedure, shortened: as §1
HepG2 [3] = test: Potency index, ratio of diosgenin IC50 to test compound IC50 for cytotoxicity against human HepG2 cells assessed as reduction in cell viability; format: functional
A549 [4] = test: Induction of apoptosis in human A549 cells assessed as membrane blebbing at 30 uM measured after 48 hrs by phase contrast microscopic analysis; format: functional, cell-based
Procedure, shortened: (§2)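 A549 seeded at 2×10^5 cells/well and allowed to settle 24 h. Then exposed 48 h to test compound (15 or 30 μM) or diosgenin (30 μM); controls received 0.1% DMSO. Cell shape examined by phase contrast microscopy.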

A549 [5] = test: Induction of apoptosis in human A549 cells assessed as early apoptotic cells at 30 uM after 48 hrs by AnnexinV-FITC/propidium iodide staining based flow cytometry analysis (reference value: 0.5 to 2.3 %); format: functional
A549 [6] = test: Induction of apoptosis in human A549 cells assessed as increase in cleaved PARP expression at 15 to 30 uM by Western blot analysis; format: functional, cell-based; details: dose 15-30 µM
Procedure, shortened: (§3)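 A549 treated with compound (0, 7.5, 15, 30 μM) or diosgenin (0, 15, 30 μM), lysed in RIPA and boiled 10 min. 30 μg protein run on 10% SDS-PAGE, blotted to nitrocellulose, blocked in 5% BSA. Primary antibodies used at 1:1000, HRP secondary at 1:5000 for 2 h, ECL detection. β-actin served as loading control.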

A549 [7] = test: Induction of apoptosis in human A549 cells assessed as late apoptotic cells at 15 uM after 48 hrs by AnnexinV-FITC/propidium iodide staining based flow cytometry analysis (reference value: 1 to 3.1 %); format: functional
A549 [8] = test: Induction of apoptosis in human A549 cells assessed as late apoptotic cells at 30 uM after 48 hrs by AnnexinV-FITC/propidium iodide staining based flow cytometry analysis (reference value: 1 to 3.1 %); format: functional
A549 [9] = test: Induction of apoptosis in human A549 cells assessed as early apoptotic cells at 15 uM after 48 hrs by AnnexinV-FITC/propidium iodide staining based flow cytometry analysis (reference value: 0.5 to 2.3 %); format: functional
A549 [10] = test: Induction of apoptosis in human A549 cells assessed as formation of apoptotic bodies at 30 uM measured after 48 hrs by phase contrast microscopic analysis; format: functional, cell-based; procedure, shortened: as §2
A549 [11] = test: Induction of apoptosis in human A549 cells assessed as cell rounding at 30 uM measured after 48 hrs by phase contrast microscopic analysis; format: functional, cell-based; procedure, shortened: as §2
A549 [12] = test: Induction of apoptosis in human A549 cells assessed as increase in cleaved caspase 9 expression at 15 to 30 uM by Western blot analysis; format: functional, cell-based; details: dose 15-30 µM; procedure, shortened: as §3
A549 [13] = test: Induction of apoptosis in human A549 cells assessed as increase in cleaved caspase 3 expression at 15 to 30 uM by Western blot analysis; format: functional, cell-based; details: dose 15-30 µM; procedure, shortened: as §3
A549 [14] = test: Induction of apoptosis in human A549 cells assessed as cell shrinkage at 30 uM measured after 48 hrs by phase contrast microscopic analysis; format: functional, cell-based; procedure, shortened: as §2

Row | SMILES | IC50 (A549 [1]) [µM] | IC50 (GES1) [µM] | IC50 (HCT-116) [µM] | IC50 (MCF7) [µM] | IC50 (HepG2 [2]) [µM] | also measured
1 | C[C@H]1[C@H]2[C@H](C[C@H]3[C@@H]4CC=C5C[C@@H](O)CC[C@]5(C)[C@H]4CC[C@]23C)O[C@@H]1CC[C@@H](C)c1nnc(-c2cccnc2)s1 | 7.68 | 354 | 51.6 | > 100 | 8.83 | –
2 | COc1ccc(-c2nnc([C@H](C)CC[C@H]3O[C@H]4C[C@H]5[C@@H]6CC=C7C[C@@H](O)CC[C@]7(C)[C@H]6CC[C@]5(C)[C@H]4[C@@H]3C)s2)cc1 | 16.4 | 209 | > 100 | > 100 | 23.1 | –
3 | C[C@H]1[C@H]2[C@H](C[C@H]3[C@@H]4CC=C5C[C@@H](O)CC[C@]5(C)[C@H]4CC[C@]23C)O[C@@H]1CC[C@@H](C)c1nnc(-c2ccccc2)s1 | 15 | 527 | 48.9 | 27.4 | 32.1 | Ratio IC50 (HepG2 [3]): 1.05
4 | C[C@@H]1CC[C@@]2(OC1)O[C@H]1C[C@H]3[C@@H]4CC=C5C[C@@H](O)CC[C@]5(C)[C@H]4CC[C@]3(C)[C@H]1[C@@H]2C [DISOGENIN] | 26.4 | 101 | 49.1 | 23.9 | 33.9 | Activity (A549 [4]): inactive; Activity (A549 [5]): 2.5%; Activity (A549 [6]): inactive; Activity (A549 [7]): 3.1%; Activity (A549 [8]): 2%; Activity (A549 [9]): 2.3%; Activity (A549 [10]): inactive; Activity (A549 [11]): inactive; Activity (A549 [12]): inactive; Activity (A549 [13]): inactive; Activity (A549 [14]): inactive
5 | CO[C@@]12[C@H](COC(N)=O)C3=C(C(=O)C(C)=C(N)C3=O)N1C[C@@H]1N[C@@H]12 [MITOMYCIN] | 11 | 21.1 | 11 | 16.7 | 32.6 | –
6 | CC(=O)O[C@H]1CC[C@@]2(C)C(=CC[C@H]3[C@@H]4C[C@@H]5O[C@H](CC[C@H](C)c6nnc(-c7cccc8ccccc78)o6)[C@@H](C)[C@@H]5[C@@]4(C)CC[C@@H]32)C1 | – | 70.1 | – | – | – | –
7 | CC(=O)O[C@H]1CC[C@@]2(C)C(=CC[C@H]3[C@@H]4C[C@@H]5O[C@H](CC[C@@H](C)c6nnc(-c7ccccc7)o6)[C@@H](C)[C@@H]5[C@@]4(C)CC[C@@H]32)C1 | 84.5 | 82.3 | > 100 | > 100 | 63.2 | –
8 | C[C@H]1[C@H]2[C@H](C[C@H]3[C@@H]4CC=C5C[C@@H](O)CC[C@]5(C)[C@H]4CC[C@]23C)O[C@@H]1CC[C@@H](C)c1nnc(-c2cccnc2)o1 | 98.1 | 199 | > 100 | > 100 | > 100 | –
9 | C[C@H]1[C@H]2[C@H](C[C@H]3[C@@H]4CC=C5C[C@@H](O)CC[C@]5(C)[C@H]4CC[C@]23C)O[C@@H]1CC[C@H](C)c1nnc(-c2cccc3ccccc23)o1 | 31.3 | 298 | > 100 | 69.7 | 29.2 | –
10 | CC(=O)O[C@H]1CC[C@@]2(C)C(=CC[C@H]3[C@@H]4C[C@@H]5O[C@H](CC[C@H](C)c6nnc(-c7cccc8ccccc78)s6)[C@@H](C)[C@@H]5[C@@]4(C)CC[C@@H]32)C1 | > 100 | – | > 100 | – | – | –
11 | CC(=O)O[C@H]1CC[C@@]2(C)C(=CC[C@H]3[C@@H]4C[C@@H]5O[C@H](CC[C@@H](C)c6nnc(-c7cccnc7)o6)[C@@H](C)[C@@H]5[C@@]4(C)CC[C@@H]32)C1 | 33.5 | 62.4 | 72.5 | > 100 | 82.6 | –
12 | Cc1nnc([C@H](C)CC[C@H]2O[C@H]3C[C@H]4[C@@H]5CC=C6C[C@@H](O)CC[C@]6(C)[C@H]5CC[C@]4(C)[C@H]3[C@@H]2C)s1 | 36.7 | 107 | 48.9 | 33.8 | 33.2 | –
13 | COc1ccc(-c2nnc([C@H](C)CC[C@H]3O[C@H]4C[C@H]5[C@@H]6CC=C7C[C@@H](OC(C)=O)CC[C@]7(C)[C@H]6CC[C@]5(C)[C@H]4[C@@H]3C)o2)cc1 | – | 151 | – | – | – | –
14 | COc1ccc(-c2nnc([C@H](C)CC[C@H]3O[C@H]4C[C@H]5[C@@H]6CC=C7C[C@@H](O)CC[C@]7(C)[C@H]6CC[C@]5(C)[C@H]4[C@@H]3C)o2)cc1 | – | – | > 100 | – | – | –
15 | CC(=O)O[C@H]1CC[C@@]2(C)C(=CC[C@H]3[C@@H]4C[C@@H]5O[C@H](CC[C@@H](C)c6nnc(C)s6)[C@@H](C)[C@@H]5[C@@]4(C)CC[C@@H]32)C1 | 40.3 | 75.8 | > 100 | 47.7 | 34.2 | –
16 | CC(=O)O[C@H]1CC[C@@]2(C)C(=CC[C@H]3[C@@H]4C[C@@H]5O[C@H](CC[C@@H](C)c6nnc(C)o6)[C@@H](C)[C@@H]5[C@@]4(C)CC[C@@H]32)C1 | 34.4 | 98.2 | 78.8 | 44.8 | 57.6 | –
17 | Cc1nnc([C@H](C)CC[C@H]2O[C@H]3C[C@H]4[C@@H]5CC=C6C[C@@H](O)CC[C@]6(C)[C@H]5CC[C@]4(C)[C@H]3[C@@H]2C)o1 | 30.4 | 72.8 | 51.6 | 20.4 | 34.2 | –
18 | C[C@H]1[C@H]2[C@H](C[C@H]3[C@@H]4CC=C5C[C@@H](O)CC[C@]5(C)[C@H]4CC[C@]23C)O[C@@H]1CC[C@H](C)c1nnc(-c2cccc3ccccc23)s1 | 18.3 | 201 | 46.6 | 63.8 | 32.9 | Ratio IC50 (HepG2 [3]): 1.02
19 | C[C@H]1[C@H]2[C@H](C[C@H]3[C@@H]4CC=C5C[C@@H](O)CC[C@]5(C)[C@H]4CC[C@]23C)O[C@@H]1CC[C@@H](C)c1nnc(-c2ccccc2)o1 | 64.2 | 120 | > 100 | 53 | 39.5 | –
